Measured values as given in ChEMBL document CHEMBL4017514, “Discovery of Novel Macrocyclic Hedgehog Pathway Inhibitors Acting by Suppressing the Gli-Mediated Transcription” (J Med Chem, 2017).
Activity calls are given as the source filed them.

What was measured:
Mus musculus [1] = species on record: Mus musculus; assay: Inhibition of hedgehog signaling pathway in mouse Light2 cells in Shh conditioned medium by Gli-luciferase reporter gene assay; format: cell-based
How it was run: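 Light II cells (NIH-3T3 stably transfected with Gli-responsive firefly luciferase and Renilla expression vector) stimulated with ShhN conditioned medium. This medium was collected from ShhN-transfected HEK293 cells kept in 0.1% FBS. Firefly luciferase normalized to Renilla. IC50 given as mean ± SD (nM) from three separate experiments.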

Mus musculus [2] = species on record: Mus musculus; assay: Inhibition of hedgehog signaling pathway in mouse NIH/3T3 cells assessed as downregulation of Shh-induced Gli1 mRNA expression levels at 300 nM after 36 hrs by RT-qPCR analysis; format: cell-based
How it was run: (§1)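 NIH-3T3 or C3H10T1/2 cells treated as indicated for 36 h, then collected for RT-qPCR of Gli1 and ptch1 mRNA. Data given as mean ± SD.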

Mus musculus [3] = species on record: Mus musculus; assay: Inhibition of hedgehog signaling pathway in mouse C3H10T1/2 cells assessed as downregulation of Shh-induced ptch1 mRNA expression levels at 300 nM after 36 hrs by RT-qPCR analysis; format: cell-based; how it was run: as §1
Mus musculus [4] = species on record: Mus musculus; assay: Inhibition of hedgehog signaling pathway in mouse NIH/3T3 cells harboring sufu shRNA assessed as downregulation of Gli1 mRNA expression at 300 nM by RT-qPCR analysis; format: cell-based
Mus musculus [5] = species on record: Mus musculus; assay: Inhibition of hedgehog signaling pathway in mouse NIH/3T3 cells assessed as reduction in edogenous expression of Gli2 protein by immunoblot analysis; format: cell-based
How it was run: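 NIH-3T3 cells cultured in 10% FBS were exposed to compound at various concentrations for 24 h. Endogenous Gli1 and Gli2 detected by Western blot.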

Mus musculus [6] = species on record: Mus musculus; assay: Inhibition of hedgehog signaling pathway in mouse Light2 cells harboring Smo D473H mutant after 36 hrs by Gli luciferase activity; format: cell-based
How it was run: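 Light II cells (NIH-3T3 stably carrying Gli-responsive firefly luciferase and Renilla vector) transfected with wild-type, D473H or W535L Smo plasmid. Exposed to compound for 36 h, then dual luciferase assay with firefly/Renilla normalization. IC50 derived and given as mean ± SD.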

Medulloblastoma cell = assay: Antiproliferative activity against mouse Ptch+/- p53-/- medulloblastoma cells assessed as reduction in cell proliferation after 72 hrs by MTS assay; format: functional, cell-based
How it was run: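 Tumor cells obtained from ptch+/−;p53−/− medulloblastoma allografts by mechanical mincing and collagenase digestion. Cultured in Neurobasal A with B-27, EGF 20 ng/mL, bFGF 20 ng/mL, nonessential amino acids and N-acetylcysteine 60 μg/mL. Exposed to compounds for 72 h, then proliferation read by MTS assay. Data given as mean ± SD.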

Mus musculus [7] = species on record: Mus musculus; assay: Inhibition of hedgehog signaling pathway in mouse Ptch+/- p53-/- medulloblastoma cells assessed as reduction in ptch1 mRNA expression at 3 uM by RT-qPCR analysis
How it was run: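 ptch+/−;p53−/− medulloblastoma cells kept in Neurobasal A/B-27 medium with EGF and bFGF, then treated. Gli1 and ptch1 mRNA measured by RT-qPCR. Data given as mean ± SD.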

Mus musculus [8] = assay: Downregulation of Gli1 mRNA expression level in athymic nude mouse implanted with mouse Ptch+/- p53-/- medulloblastoma cells at 25 to 50 mg/kg, ip bid for 15 consecutive days measured after 4 hrs of last dosage by RT-qPCR analysis; format: functional, organism-based
How it was run: (§2)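 Same allograft model (n = 5), dosed ip twice daily for 15 days in 0.5% methylcellulose/0.2% Tween-80 suspension. Tumors harvested 4 h after the last dose. Gli1 and ptch1 mRNA quantified by RT-qPCR. Data given as mean ± SD.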

Mus musculus [9] = assay: Downregulation of ptch1 mRNA expression level in athymic nude mouse implanted with mouse Ptch+/- p53-/- medulloblastoma cells at 25 to 50 mg/kg, ip bid for 15 consecutive days measured after 4 hrs of last dosage by RT-qPCR analysis; format: functional, organism-based; how it was run: as §2

COc1ccc(CN2C[C@@H]3CN(S(=O)(=O)c4ccc(Cl)cc4)CC[C@@H]3Oc3c(NC(=O)C4CC4)cccc3C2=O)cc1 (racemic)
active: inhibition (Mus musculus [1]) Dose-dependent effect | inhibition (Mus musculus [2]) | inhibition (Mus musculus [3]) | inhibition (Mus musculus [4]) | inhibition (Mus musculus [5]) Dose-dependent effect | inhibition (Mus musculus [6]) Dose-dependent effect | Activity (Medulloblastoma cell) Dose-dependent effect | inhibition (Mus musculus [7]) | Activity (Mus musculus [8]) | Activity (Mus musculus [9])
